Reference: publication PMC8248410 (Chemmedchem, 2021)
Where a SMILES comes first, the peptide text is derived from it.

Test system: HIV‐1NL4‐3
Assay: SEAP reporter cell HIV‐1 infection assay
Assay type: cell-based
Details: running text on Table 1 data; compared with P6‐2
Method in brief: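 CEMx174 indicator cells carrying SEAP under SIV LTR control, grown in RPMI 1640 with 10 % heat‑inactivated FCS, glutamine, penicillin and streptomycin. Peptides added to cells before HIV‑1 NL4‑3, which came from 293T transfection supernatant harvested at 48 h and filtered. SEAP activity in supernatant read 3 days post‑infection by commercial kit. Mean and SEM of ≥3 independent experiments; IC50 from fitted curves.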

Molecule	HIV‐1 inhibitory activity, result in words
CC(=O)N[C@@H](CC(C)C)C(=O)N[C@@H](CS)C(=O)N[C@@H](CC(=O)O)C(=O)N[C@@H](CS)C(=O)N1CCC[C@H]1C(=O)N[C@@H](CC(N)=O)C(=O)NCC(=O)N1CCC[C@H]1C(=O)N[C@@H](Cc1c[nH]c2ccccc12)C(=O)N[C@H](C(=O)N[C@@H](Cc1c[nH]c2ccccc12)C(=O)N[C@@H](C)C(=O)N1CCC[C@H]1C(=O)N[C@@H](C)C(=O)N[C@@H](Cc1ccccc1)C(=O)N[C@@H](CS)C(=O)N[C@@H](CCC(N)=O)C(=O)N[C@@H](C)C(=O)N[C@H](C(=O)NCC(=O)O)C(C)C)C(C)C [P6‐2‐11] (Ac-LCDCPNGPWVWAPAFCQAVG-OH)	approximately tenfold loss
Ac-LCDCPNGPWAWVPAFCQAVG-OH (cysteine pairing not given here) [P6‐2‐9]	approximately tenfold loss
